Reference: ChEMBL document CHEMBL3877303 (J Med Chem, 2017)
Calls of active or inactive are those of the source. The rule behind the calls is not given here.

How the values were obtained:
[1] = Growth inhibition of mouse BAF3 cells measured after 72 hrs by CellTiter-Glo or CCK8 assay; type: cell-based
Summary of the method: (§1)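 Cells at 1 to 2.5×10^4 cells/mL were incubated with a range of compound concentrations for 72 h. Viability was read by CellTiter-Glo luminescence or CCK-8 absorbance (450/655 nm) and normalized to DMSO control. GI50 came from curve fitting, with triplicate testing.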

[2] = biological target: Tyrosine-protein kinase Blk (Homo sapiens, UniProt P51451); experiment: Inhibition of Tel-fused BLK (unknown origin) expressed in BAF3 cells assessed as growth inhibition measured after 72 hrs by CellTiter-Glo or CCK8 assay; type: cell-based
Tyrosine-protein kinase Blk, sequence (P51451 2-505 limits assumed): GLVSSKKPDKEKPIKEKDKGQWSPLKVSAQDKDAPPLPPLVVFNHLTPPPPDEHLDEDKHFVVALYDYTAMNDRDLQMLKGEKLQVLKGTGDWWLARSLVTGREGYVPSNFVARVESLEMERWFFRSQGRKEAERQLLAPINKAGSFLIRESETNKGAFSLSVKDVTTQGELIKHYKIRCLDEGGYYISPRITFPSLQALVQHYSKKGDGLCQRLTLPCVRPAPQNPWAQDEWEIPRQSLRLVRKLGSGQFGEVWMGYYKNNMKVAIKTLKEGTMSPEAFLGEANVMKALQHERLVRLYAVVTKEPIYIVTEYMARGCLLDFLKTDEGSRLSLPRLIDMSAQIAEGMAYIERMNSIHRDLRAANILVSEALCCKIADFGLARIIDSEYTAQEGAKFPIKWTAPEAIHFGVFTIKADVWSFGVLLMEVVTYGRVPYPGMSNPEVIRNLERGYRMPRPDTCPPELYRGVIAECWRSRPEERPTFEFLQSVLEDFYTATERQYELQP
Summary of the method: (§2)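 BaF3 lines were made by retroviral transduction with kinase-fusion MSCV vectors packaged in HEK293T cells. Cells were selected with puromycin for 48 h, then selected again without IL-3 so growth depends on the introduced kinase. […] They were seeded at 1 to 2.5×10^4 cells/mL with compound dilutions and incubated 72 h. Viability was read by CellTiter-Glo luminescence or CCK-8 absorbance (450/655 nm), normalized to DMSO control; GI50 was curve-fitted from triplicate tests.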

[3] = biological target: T1, Discoidin domain-containing receptor 2 (Homo sapiens) (UniProt Q16832); experiment: Inhibition of BCR-fused DDR2 (unknown origin) expressed in BAF3 cells assessed as growth inhibition measured after 72 hrs by CellTiter-Glo or CCK8 assay; type: cell-based; summary of the method: as §2
T1 sequence (whole entry): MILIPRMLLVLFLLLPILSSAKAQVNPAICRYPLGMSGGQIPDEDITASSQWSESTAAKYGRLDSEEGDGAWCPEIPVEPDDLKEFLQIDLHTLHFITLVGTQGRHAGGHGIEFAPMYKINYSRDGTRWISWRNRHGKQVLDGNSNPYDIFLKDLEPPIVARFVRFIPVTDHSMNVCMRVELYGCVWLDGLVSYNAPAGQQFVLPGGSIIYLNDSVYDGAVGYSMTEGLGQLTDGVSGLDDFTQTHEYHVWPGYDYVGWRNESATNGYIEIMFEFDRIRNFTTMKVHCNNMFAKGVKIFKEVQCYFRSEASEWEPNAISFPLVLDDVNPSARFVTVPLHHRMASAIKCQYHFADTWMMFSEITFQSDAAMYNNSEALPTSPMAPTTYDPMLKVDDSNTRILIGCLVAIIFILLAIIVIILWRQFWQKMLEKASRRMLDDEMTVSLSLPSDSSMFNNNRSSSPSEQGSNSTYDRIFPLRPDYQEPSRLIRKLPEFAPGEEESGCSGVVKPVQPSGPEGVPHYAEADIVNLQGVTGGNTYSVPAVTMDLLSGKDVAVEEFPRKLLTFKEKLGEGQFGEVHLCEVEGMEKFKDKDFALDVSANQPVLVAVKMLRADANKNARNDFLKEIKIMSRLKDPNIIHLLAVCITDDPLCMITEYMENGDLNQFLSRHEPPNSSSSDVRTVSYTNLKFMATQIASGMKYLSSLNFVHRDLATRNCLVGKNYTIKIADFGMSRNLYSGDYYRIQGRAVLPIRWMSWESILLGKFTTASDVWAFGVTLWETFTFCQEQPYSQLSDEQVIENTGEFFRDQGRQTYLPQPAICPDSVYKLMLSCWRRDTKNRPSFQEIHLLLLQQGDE

[4] = biological target: Vascular endothelial growth factor receptor 2 (Homo sapiens) (UniProt P35968); experiment: Inhibition of Tel-fused VEGFR2 (unknown origin) expressed in BAF3 cells assessed as growth inhibition measured after 72 hrs by CellTiter-Glo or CCK8 assay; type: cell-based; summary of the method: as §2
Vascular endothelial growth factor receptor 2 (Homo sapiens), sequence (P35968 whole entry, the tested form may be a part): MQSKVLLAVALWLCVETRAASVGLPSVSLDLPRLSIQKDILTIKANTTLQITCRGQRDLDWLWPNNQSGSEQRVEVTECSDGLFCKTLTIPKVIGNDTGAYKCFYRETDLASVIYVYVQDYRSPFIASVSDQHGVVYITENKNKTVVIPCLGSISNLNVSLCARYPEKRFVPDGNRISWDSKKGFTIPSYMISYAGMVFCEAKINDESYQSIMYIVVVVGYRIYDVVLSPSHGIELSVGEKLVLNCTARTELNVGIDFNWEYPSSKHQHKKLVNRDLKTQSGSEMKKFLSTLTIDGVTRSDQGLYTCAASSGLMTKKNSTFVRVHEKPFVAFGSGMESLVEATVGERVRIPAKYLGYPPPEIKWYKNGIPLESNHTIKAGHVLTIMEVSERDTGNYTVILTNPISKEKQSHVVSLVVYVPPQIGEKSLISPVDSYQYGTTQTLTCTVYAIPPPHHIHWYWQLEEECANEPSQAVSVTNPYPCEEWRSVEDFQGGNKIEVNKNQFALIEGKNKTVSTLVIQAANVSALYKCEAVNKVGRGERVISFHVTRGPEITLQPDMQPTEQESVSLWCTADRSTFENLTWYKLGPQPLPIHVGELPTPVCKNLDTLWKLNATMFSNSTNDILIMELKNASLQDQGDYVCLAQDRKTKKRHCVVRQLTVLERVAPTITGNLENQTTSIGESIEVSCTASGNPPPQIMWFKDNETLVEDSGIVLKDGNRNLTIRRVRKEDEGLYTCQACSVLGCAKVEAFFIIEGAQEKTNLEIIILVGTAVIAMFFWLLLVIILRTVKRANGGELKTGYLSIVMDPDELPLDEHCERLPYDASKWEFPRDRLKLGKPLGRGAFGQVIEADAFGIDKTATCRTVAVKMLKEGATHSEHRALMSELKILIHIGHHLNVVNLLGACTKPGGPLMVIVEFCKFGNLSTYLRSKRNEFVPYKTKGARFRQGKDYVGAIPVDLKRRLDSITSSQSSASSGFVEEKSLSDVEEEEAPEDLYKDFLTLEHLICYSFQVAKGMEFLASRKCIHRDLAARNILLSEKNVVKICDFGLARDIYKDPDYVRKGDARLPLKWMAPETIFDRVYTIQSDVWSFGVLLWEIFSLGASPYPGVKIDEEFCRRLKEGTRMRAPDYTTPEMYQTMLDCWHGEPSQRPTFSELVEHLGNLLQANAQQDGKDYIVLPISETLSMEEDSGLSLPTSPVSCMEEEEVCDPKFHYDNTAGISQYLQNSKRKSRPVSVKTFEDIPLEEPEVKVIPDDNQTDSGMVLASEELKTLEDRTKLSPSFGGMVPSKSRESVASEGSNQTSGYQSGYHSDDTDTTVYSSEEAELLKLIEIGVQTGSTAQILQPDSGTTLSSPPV

[5] = Antiproliferative activity against human GISTT1 cells measured after 72 hrs by CellTiter-Glo or CCK8 assay; type: functional; details: GISTT1, 72 h; summary of the method: as §1
[6] = Antiproliferative activity against human GIST882 cells measured after 72 hrs by CellTiter-Glo or CCK8 assay; type: functional; details: GIST882, 72 h; summary of the method: as §1
[7] = Antiproliferative activity against human GIST48B cells measured after 72 hrs by CellTiter-Glo or CCK8 assay; type: functional; summary of the method: as §1
[8] = Antiproliferative activity against human MV4-11 cells measured after 72 hrs by CellTiter-Glo or CCK8 assay; type: functional; details: MV4-11, 72 h; summary of the method: as §1
[9] = Antiproliferative activity against human MOLM14 cells measured after 72 hrs by CellTiter-Glo or CCK8 assay; type: functional; details: MOLM-14, 72 h; summary of the method: as §1
[10] = Antiproliferative activity against human U937 cells measured after 72 hrs by CellTiter-Glo or CCK8 assay; type: functional; details: U-937, 72 h; summary of the method: as §1
[11] = Antiproliferative activity against human HL60 cells measured after 72 hrs by CellTiter-Glo or CCK8 assay; type: functional; details: HL-60, 72 h; summary of the method: as §1
[12] = Antiproliferative activity against human Rec1 cells measured after 72 hrs by CellTiter-Glo or CCK8 assay; type: functional; details: Rec1, 72 h; summary of the method: as §1
[13] = Antiproliferative activity against CHO cells measured after 72 hrs by CellTiter-Glo or CCK8 assay; type: cell-based, Cricetulus griseus; details: chinese hamster; summary of the method: as §1
[14] = Anticancer activity against human K562 cells xenografted in nu/nu mouse assessed as tumor growth inhibition at 100 mg/kg administered daily via oral gavage measured 28 days post compound treatment relative to vehicle-treated control; type: functional; details: 672 h, read-out: TGI
Summary of the method: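 Female nu/nu mice received ten million K562 cells subcutaneously in the right flank, in PBS mixed 1:1 with Matrigel. Daily oral gavage began at 200-400 mm³ tumor size, with 4 or 5 mice per group. Dosing was 25, 50 or 100 mg/kg/d or vehicle (0.5% methylcellulose/0.4% Tween80) for 28 days. Body weight and tumor size were normalized to initial values, and final tumor weight was recorded. Data are mean ± SEM.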

[15] = system: Mast/stem cell growth factor receptor Kit (Homo sapiens), P10721 [V559D]; experiment: Inhibition of Tel-fused c-KIT V559D mutant (unknown origin) expressed in BAF3 cells assessed as growth inhibition measured after 72 hrs by CellTiter-Glo or CCK8 assay; type: cell-based; summary of the method: as §2
Mast/stem cell growth factor receptor Kit (Homo sapiens), P10721 [V559D], sequence (P10721 whole entry V559D, the tested form may be a part): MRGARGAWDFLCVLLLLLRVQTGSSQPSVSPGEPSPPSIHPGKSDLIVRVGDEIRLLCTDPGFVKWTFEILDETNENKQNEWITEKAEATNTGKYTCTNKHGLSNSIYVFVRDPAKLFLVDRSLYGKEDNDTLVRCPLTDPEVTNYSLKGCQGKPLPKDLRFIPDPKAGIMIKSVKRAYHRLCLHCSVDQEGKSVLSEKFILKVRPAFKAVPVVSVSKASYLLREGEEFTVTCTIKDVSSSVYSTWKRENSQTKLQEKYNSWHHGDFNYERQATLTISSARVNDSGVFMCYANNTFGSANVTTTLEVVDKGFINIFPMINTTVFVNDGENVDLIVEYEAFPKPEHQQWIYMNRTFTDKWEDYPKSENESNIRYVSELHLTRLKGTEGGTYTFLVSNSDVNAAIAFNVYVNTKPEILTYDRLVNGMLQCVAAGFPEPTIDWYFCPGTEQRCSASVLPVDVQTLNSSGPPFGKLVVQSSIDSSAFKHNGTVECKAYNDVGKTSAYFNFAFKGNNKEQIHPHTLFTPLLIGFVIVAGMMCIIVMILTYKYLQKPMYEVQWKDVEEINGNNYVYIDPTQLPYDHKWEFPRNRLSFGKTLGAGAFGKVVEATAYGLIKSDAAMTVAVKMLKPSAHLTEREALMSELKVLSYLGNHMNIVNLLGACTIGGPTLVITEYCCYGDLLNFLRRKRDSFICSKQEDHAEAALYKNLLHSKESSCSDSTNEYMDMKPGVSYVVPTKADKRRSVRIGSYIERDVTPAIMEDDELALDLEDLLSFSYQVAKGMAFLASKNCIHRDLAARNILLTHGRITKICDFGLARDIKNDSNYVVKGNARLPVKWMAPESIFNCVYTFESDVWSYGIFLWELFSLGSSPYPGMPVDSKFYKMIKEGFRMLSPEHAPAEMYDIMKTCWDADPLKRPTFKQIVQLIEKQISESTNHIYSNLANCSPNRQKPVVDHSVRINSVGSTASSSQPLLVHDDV

[16] = biological target: BCR/ABL p210 fusion protein (Homo sapiens, UniProt A1Z199); experiment: Inhibition of BCR/ABL p210 fusion protein autophosphorylation at Y245 in human K562 cells measured after 2 hrs by immunoblotting; type: cell-based
BCR/ABL p210 fusion protein, sequence (A1Z199 whole entry, the tested form may be a part): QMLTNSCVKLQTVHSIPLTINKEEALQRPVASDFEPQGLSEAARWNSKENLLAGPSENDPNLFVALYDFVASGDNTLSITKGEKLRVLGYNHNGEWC
Summary of the method: (§3)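 After an ice-cold PBS wash, cells were lysed in RIPA buffer (50 mM Tris pH 8.0) with protease and phosphatase inhibitors, and protein was quantified by BCA. Lysates were run on SDS-PAGE, transferred to PVDF and blocked in 5% milk/TBST. Phospho- and total proteins were probed by immunoblot with ECL detection; β-actin served as loading control.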

[17] = biological target: Mast/stem cell growth factor receptor Kit (Homo sapiens, UniProt P10721); experiment: Inhibition of c-KIT mediated signaling pathways assessed as reduction in ERK1/2 phosphorylation at T202/Y204 in human GISTT1 cells at 0.03 to 10 uM measured after 2 hrs by immunoblotting; type: cell-based; summary of the method: as §3
Mast/stem cell growth factor receptor Kit, sequence (P10721 whole entry): as the sequence (P10721 whole entry V559D, the tested form may be a part) above, with D559V counted along it

| GI50 [2] [µM] | GI50 [3] [µM] | GI50 [4] [µM] | GI50 [15] [µM] | EC50 [16] [µM] | inhibition [17] | Structure (SMILES) | GI50 at 72 h [1] [µM] | GI50 [5] [µM] | GI50 [6] [µM] | GI50 [7] [µM] | GI50 [8] [µM] | GI50 [9] [µM] | GI50 [10] [µM] | GI50 [11] [µM] | GI50 [12] [µM] | GI50 at 72 h [13] [µM] | inhibition in vivo at 100 mg/kg [14] [%] |
| --- | --- | --- | --- | --- | --- | --- | --- | --- | --- | --- | --- | --- | --- | --- | --- | --- | --- |
| > 10 | > 10 | > 10 |  |  |  | Cc1ccc(NC(=O)c2ccc(CN3CCN(C)CC3)cc2)cc1Nc1nccc(-c2cccnc2)n1 [IMATINIB] | > 10 | 0.008 | 0.014 | > 10 | > 10 | > 10 | > 10 | > 10 | > 10 | > 10 | 31.9 |
| 0.658 | 6.08 | 0.035 | 0.078 | < 0.1 | Active | Cc1ccc(C(=O)N2CCC(Oc3cc(NC(=O)c4ccc(CN5CCN(C)CC5)c(C(F)(F)F)c4)ccc3C)CC2)cn1 | > 10 | 0.023 | 0.095 | 3.96 | 8.14 | 8.49 | 5.73 | 7.34 | 3.47 | > 10 | 66.8 |
